# Source: ChEMBL document CHEMBL4130549, “Synthesis and bioactivities study of new antibacterial peptide mimics: The dialkyl cationic amphiphiles” (Eur J Med Chem, 2018)
# The source made the active and inactive calls. The rule behind the calls is not given here.
# Experiments:
# Staphylococcus aureus [1] = test: Antibacterial activity against Staphylococcus aureus ATCC 29213 after 16 to 20 hrs by broth microdilution method; format: functional
# Method in brief: (§1)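 CLSI broth microdilution in cation-adjusted Mueller-Hinton broth. A 4-6 h culture was diluted to about 10⁶ CFU/mL and mixed 1:1 with twofold compound dilutions (256–0.5 µg/mL before mixing) prepared from aqueous stocks. Plates were incubated at 37 °C for 16-20 h. Each concentration was tested in duplicate, and the experiment was repeated at least twice.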
# Enterococcus faecalis = test: Antibacterial activity against Enterococcus faecalis after 16 to 20 hrs by broth microdilution method; format: functional
# Method in brief: (§2)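 Broth microdilution per CLSI in cation-adjusted Mueller-Hinton broth; 4-6 h cultures (~10⁸ CFU/mL) diluted to ~10⁶ CFU/mL and mixed 1:1 with twofold dilutions of water-dissolved compound (256 to 0.5 µg/mL). Incubated 16-20 h at 37 °C; MIC read visually. Each concentration run in duplicate, whole experiment repeated at least twice. MRSA, KPC and NDM-1 strains were clinical isolates.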
# Escherichia coli [2] = test: Antibacterial activity against Escherichia coli ATCC 25922 after 16 to 20 hrs by broth microdilution method; format: functional; method in brief: as §2
# Salmonella enterica = test: Antibacterial activity against Salmonella enterica after 16 to 20 hrs by broth microdilution method; format: functional; method in brief: as §2
# Staphylococcus aureus [3] = test: Antibacterial activity against methicillin-resistant Staphylococcus aureus after 16 to 20 hrs by broth microdilution method; format: functional; method in brief: as §1
# Klebsiella pneumoniae [4] = test: Antibacterial activity against carbapenemase-producing Klebsiella pneumoniae after 16 to 20 hrs by broth microdilution method; format: functional; method in brief: as §2
# Enterobacteriaceae [5] = test: Antibacterial activity against NDM-1-producing Enterobacteriaceae after 16 to 20 hrs by broth microdilution method; format: functional; method in brief: as §2
# [6] = Hemolytic activity in sheep RBC after 1 hr; format: ADME, cell-based, Ovis aries, Erythrocyte; conditions: sheep red blood cells (erythrocytes)
# Method in brief: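 Sheep RBCs suspended at 5% in PBS; 150 µL added to 50 µL compound dilutions (5120 to 10 µg/mL series). Incubated 1 h at 37 °C, then centrifuged; supernatant absorbance read at 540 nm. Lysis (%) = (A−A0)/(Atotal−A0)×100, with untreated 5% RBC as A0 and 0.1% Triton X-100 as total.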
# Staphylococcus aureus [7] = test: Antibacterial activity against methicillin-resistant Staphylococcus aureus isolate M1 after 16 to 20 hrs by broth microdilution method; format: functional; method in brief: as §1
# Staphylococcus aureus [8] = test: Antibacterial activity against methicillin-resistant Staphylococcus aureus isolate M2 after 16 to 20 hrs by broth microdilution method; format: functional; method in brief: as §1
# Staphylococcus aureus [9] = test: Antibacterial activity against methicillin-resistant Staphylococcus aureus isolate M3 after 16 to 20 hrs by broth microdilution method; format: functional; method in brief: as §1
# Staphylococcus aureus [10] = test: Antibacterial activity against methicillin-resistant Staphylococcus aureus isolate M4 after 16 to 20 hrs by broth microdilution method; format: functional; method in brief: as §1
# Staphylococcus aureus [11] = test: Antibacterial activity against methicillin-resistant Staphylococcus aureus isolate M5 after 16 to 20 hrs by broth microdilution method; format: functional; method in brief: as §1
# Staphylococcus aureus [12] = test: Antibacterial activity against methicillin-resistant Staphylococcus aureus isolate M6 after 16 to 20 hrs by broth microdilution method; format: functional; method in brief: as §1
# Staphylococcus aureus [13] = test: Antibacterial activity against methicillin-resistant Staphylococcus aureus isolate M7 after 16 to 20 hrs by broth microdilution method; format: functional; method in brief: as §1
# Staphylococcus aureus [14] = test: Antibacterial activity against methicillin-resistant Staphylococcus aureus isolate M8 after 16 to 20 hrs by broth microdilution method; format: functional; method in brief: as §1
# Staphylococcus aureus [15] = test: Antibacterial activity against methicillin-resistant Staphylococcus aureus isolate M9 after 16 to 20 hrs by broth microdilution method; format: functional; method in brief: as §1
# Staphylococcus aureus [16] = test: Antibacterial activity against methicillin-resistant Staphylococcus aureus isolate M10 after 16 to 20 hrs by broth microdilution method; format: functional; method in brief: as §1
# Klebsiella pneumoniae [17] = test: Antibacterial activity against carbapenemase-producing Klebsiella pneumoniae isolate K1 after 16 to 20 hrs by broth microdilution method; format: functional; method in brief: as §2
# Klebsiella pneumoniae [18] = test: Antibacterial activity against carbapenemase-producing Klebsiella pneumoniae isolate K2 after 16 to 20 hrs by broth microdilution method; format: functional; method in brief: as §2
# Klebsiella pneumoniae [19] = test: Antibacterial activity against carbapenemase-producing Klebsiella pneumoniae isolate K3 after 16 to 20 hrs by broth microdilution method; format: functional; method in brief: as §2
# Klebsiella pneumoniae [20] = test: Antibacterial activity against carbapenemase-producing Klebsiella pneumoniae isolate K4 after 16 to 20 hrs by broth microdilution method; format: functional; method in brief: as §2
# Klebsiella pneumoniae [21] = test: Antibacterial activity against carbapenemase-producing Klebsiella pneumoniae isolate K5 after 16 to 20 hrs by broth microdilution method; format: functional; method in brief: as §2
# Klebsiella pneumoniae [22] = test: Antibacterial activity against carbapenemase-producing Klebsiella pneumoniae isolate K6 after 16 to 20 hrs by broth microdilution method; format: functional; method in brief: as §2
# Klebsiella pneumoniae [23] = test: Antibacterial activity against carbapenemase-producing Klebsiella pneumoniae isolate K7 after 16 to 20 hrs by broth microdilution method; format: functional; method in brief: as §2
# Klebsiella pneumoniae [24] = test: Antibacterial activity against carbapenemase-producing Klebsiella pneumoniae isolate K8 after 16 to 20 hrs by broth microdilution method; format: functional; method in brief: as §2
# Klebsiella pneumoniae [25] = test: Antibacterial activity against carbapenemase-producing Klebsiella pneumoniae isolate K9 after 16 to 20 hrs by broth microdilution method; format: functional; method in brief: as §2
# Klebsiella pneumoniae [26] = test: Antibacterial activity against carbapenemase-producing Klebsiella pneumoniae isolate K10 after 16 to 20 hrs by broth microdilution method; format: functional; method in brief: as §2
# Enterobacteriaceae [27] = test: Antibacterial activity against NDM-1-producing Enterobacteriaceae isolate N1 after 16 to 20 hrs by broth microdilution method; format: functional; method in brief: as §2
# Enterobacteriaceae [28] = test: Antibacterial activity against NDM-1-producing Enterobacteriaceae isolate N2 after 16 to 20 hrs by broth microdilution method; format: functional; method in brief: as §2
# Enterobacteriaceae [29] = test: Antibacterial activity against NDM-1-producing Enterobacteriaceae isolate N3 after 16 to 20 hrs by broth microdilution method; format: functional; method in brief: as §2
# Enterobacteriaceae [30] = test: Antibacterial activity against NDM-1-producing Enterobacteriaceae isolate N4 after 16 to 20 hrs by broth microdilution method; format: functional; method in brief: as §2
# Enterobacteriaceae [31] = test: Antibacterial activity against NDM-1-producing Enterobacteriaceae isolate N5 after 16 to 20 hrs by broth microdilution method; format: functional; method in brief: as §2
# Enterobacteriaceae [32] = test: Antibacterial activity against NDM-1-producing Enterobacteriaceae isolate N6 after 16 to 20 hrs by broth microdilution method; format: functional; method in brief: as §2
# Enterobacteriaceae [33] = test: Antibacterial activity against NDM-1-producing Enterobacteriaceae isolate N7 after 16 to 20 hrs by broth microdilution method; format: functional; method in brief: as §2
# Enterobacteriaceae [34] = test: Antibacterial activity against NDM-1-producing Enterobacteriaceae isolate N8 after 16 to 20 hrs by broth microdilution method; format: functional; method in brief: as §2
# Enterobacteriaceae [35] = test: Antibacterial activity against NDM-1-producing Enterobacteriaceae isolate N9 after 16 to 20 hrs by broth microdilution method; format: functional; method in brief: as §2
# Enterobacteriaceae [36] = test: Antibacterial activity against NDM-1-producing Enterobacteriaceae isolate N10 after 16 to 20 hrs by broth microdilution method; format: functional; method in brief: as §2
# Staphylococcus aureus [37] = test: Induction of cytoplasmic membrane depolarization in Staphylococcus aureus ATCC 29213 at 20 ug/ml measured every 2 mins for 12 mins by diSC35 staining based fluorescence assay; format: functional, organism-based
# Method in brief: (§3)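 Mid-log cells (4–6 h) pelleted, washed and resuspended (~10^8 CFU/mL) in PBS for S. aureus, or in 5 mM HEPES, 5 mM glucose and 100 mM KCl (1:1:1) for E. coli. Preloaded with diSC35 (10 µM, 50 µL), 30 min for S. aureus and 40 min plus EDTA (200 µM, 50 µL) for E. coli. Baseline read 8 min (ex 622/em 670 nm), then compound added to 20 µg/mL final and read every 2 min for 12 min. Water control.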
# Escherichia coli [38] = test: Induction of cytoplasmic membrane depolarization in Escherichia coli ATCC 25922 at 20 ug/ml measured every 2 mins for 12 mins by diSC35 staining based fluorescence assay; format: functional, organism-based; method in brief: as §3
# Staphylococcus aureus [39] = test: Induction of inner membrane permeabilization in Staphylococcus aureus ATCC 29213 at 20 ug/ml measured every 2 mins for 12 mins by propidium iodide staining based fluorescence assay; format: functional, organism-based
# Method in brief: (§4)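 Mid-log cells (~10^8 CFU/mL) pre-incubated with propidium iodide (10 µM, 50 µL), 30 min for S. aureus and 40 min for E. coli. Fluorescence (ex 535/em 617 nm) read for 8 min, then compound added to 20 µg/mL final and monitored every 2 min for 12 min. Water-treated control.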
# Escherichia coli [40] = test: Induction of inner membrane permeabilization in Escherichia coli ATCC 25922 at 20 ug/ml measured every 2 mins for 12 mins by propidium iodide staining based fluorescence assay; format: functional, organism-based; method in brief: as §4
# Escherichia coli [41] = test: Induction of outer membrane permeabilization in Escherichia coli ATCC 25922 at 20 ug/ml measured every 2 mins for 12 mins by NPN staining based fluorescence assay; format: functional, organism-based
# Method in brief: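 Mid-log E. coli (~10^8 CFU/mL) in black plates pre-incubated about 40 min with NPN (10 µM, 50 µL). Baseline read 8 min (ex 350/em 420 nm), then compound added to 20 µg/mL final and fluorescence followed every 2 min for 12 min. Water-treated control.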
# Escherichia coli [42] = test: Bactericidal activity against Escherichia coli ATCC 25922 at 12 after 6 hrs by time kill assay; format: functional, organism-based
# Staphylococcus aureus [43] = test: Ratio of MIC for Staphylococcus aureus ATCC 29213 after 20 serial passages to MIC for Staphylococcus aureus ATCC 29213; format: functional
# Method in brief: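 Sub-MIC serial passaging: after an initial broth microdilution MIC, cells grown at MIC/2 were transferred into a new MIC assay after each 24 h incubation, for 20 passages. MIC was plotted against days to follow resistance development. Passaging controls were norfloxacin for S. aureus and colistin for E. coli.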
# Staphylococcus aureus [44] = test: Bactericidal activity against Staphylococcus aureus ATCC 29213 at 12 ug/ml after 6 hrs by time kill assay; format: functional, organism-based
# Method in brief: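 Time-kill: an overnight S. aureus ATCC 29213 culture was diluted 1:10,000 in Mueller-Hinton broth and grown 2 h (early exponential) or 5 h (late exponential) at 37 °C and 225 rpm. Cells were then exposed in tubes under the same conditions. At intervals, aliquots were pelleted, resuspended in PBS, serially diluted tenfold, plated on agar overnight, and counted as CFU/mL. Biological replicates were run.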
structure (smiles),measurement,setting,value
CCCCCCCCN(CCCCCCCC)C(=O)[C@@H](N)C(C)O.Cl (stereo partly specified),MIC,Staphylococcus aureus [1],4 µg/mL
same,MIC,Enterococcus faecalis,8 µg/mL
same,MIC,Escherichia coli [2],16 µg/mL
same,MIC,Salmonella enterica,64 µg/mL
same,MIC,Staphylococcus aureus [3],8 µg/mL
same,MIC,Klebsiella pneumoniae [4],64 µg/mL
same,MIC,Enterobacteriaceae [5],64 µg/mL
same,HC50 at 1 h,[6],268 µg/mL
same,MIC,Staphylococcus aureus [7],8 µg/mL
same,MIC,Staphylococcus aureus [8],4 µg/mL
same,MIC,Staphylococcus aureus [9],4 µg/mL
same,MIC,Staphylococcus aureus [10],4 µg/mL
same,MIC,Staphylococcus aureus [11],8 µg/mL
same,MIC,Staphylococcus aureus [12],8 µg/mL
same,MIC,Staphylococcus aureus [13],8 µg/mL
same,MIC,Staphylococcus aureus [14],8 µg/mL
same,MIC,Staphylococcus aureus [15],8 µg/mL
same,MIC,Staphylococcus aureus [16],8 µg/mL
same,MIC,Klebsiella pneumoniae [17],64 µg/mL
same,MIC,Klebsiella pneumoniae [18],64 µg/mL
same,MIC,Klebsiella pneumoniae [19],64 µg/mL
same,MIC,Klebsiella pneumoniae [20],64 µg/mL
same,MIC,Klebsiella pneumoniae [21],64 µg/mL
same,MIC,Klebsiella pneumoniae [22],64 µg/mL
same,MIC,Klebsiella pneumoniae [23],64 µg/mL
same,MIC,Klebsiella pneumoniae [24],64 µg/mL
same,MIC,Klebsiella pneumoniae [25],64 µg/mL
same,MIC,Klebsiella pneumoniae [26],64 µg/mL
same,MIC,Enterobacteriaceae [27],> 64 µg/mL
same,MIC,Enterobacteriaceae [28],> 64 µg/mL
same,MIC,Enterobacteriaceae [29],64 µg/mL
same,MIC,Enterobacteriaceae [30],64 µg/mL
same,MIC,Enterobacteriaceae [31],64 µg/mL
same,MIC,Enterobacteriaceae [32],> 64 µg/mL
same,MIC,Enterobacteriaceae [33],> 64 µg/mL
same,MIC,Enterobacteriaceae [34],> 64 µg/mL
same,MIC,Enterobacteriaceae [35],> 64 µg/mL
same,MIC,Enterobacteriaceae [36],> 64 µg/mL
same,Activity,Staphylococcus aureus [37],Active
same,Activity,Escherichia coli [38],Active
same,Activity,Staphylococcus aureus [39],Active
same,Activity,Escherichia coli [40],Active
same,Activity,Escherichia coli [41],Active
CO[C@@]1(NC(=O)[C@H](C(=O)O)c2ccc(O)cc2)C(=O)N2C(C(=O)O)=C(CSc3nnnn3C)CO[C@@H]21,Activity,Escherichia coli [42],inactive
CCn1cc(C(=O)O)c(=O)c2cc(F)c(N3CCNCC3)cc21 [NORFLOXACIN],Ratio,Staphylococcus aureus [43],256
CN[C@H](CC(C)C)C(=O)N[C@H]1C(=O)N[C@@H](CC(N)=O)C(=O)N[C@H]2C(=O)N[C@H]3C(=O)N[C@H](C(=O)N[C@H](C(=O)O)c4cc(O)cc(O)c4-c4cc3ccc4O)[C@H](O)c3ccc(c(Cl)c3)Oc3cc2cc(c3O[C@@H]2O[C@H](CO)[C@@H](O)[C@H](O)[C@H]2O[C@H]2C[C@](C)(N)[C@H](O)[C@H](C)O2)Oc2ccc(cc2Cl)[C@H]1O,Activity,Staphylococcus aureus [44],inactive
